Holding throughout (type): functional
Experiment [1] concerns Mus musculus. The experiment can be described thus: Anticonvulsant activity in Swiss albino mouse assessed as protection against PTZ-induced clonic convulsions at 10 mg/kg, ip administered after 30 mins PTZ challenge measured for 20 mins. To be noted: route intraperitoneal. Put shortly:
(§1)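 Groups of six mice got the test suspension in 1% CMC i.p. at the stated dose. After 30 min they received aqueous PTZ 85 mg/kg s.c. and were watched for 20 min for clonic convulsions. The result is the percentage of animals protected.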

The test system of experiment [2] is Mus musculus. The experiment can be described thus: Anticonvulsant activity in Swiss albino mouse assessed as protection against PTZ-induced clonic convulsions administered after 30 mins PTZ challenge measured for 20 mins. Put shortly:
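Mice (groups of six) got the test suspension in 1% CMC i.p., then 30 min later aqueous PTZ 85 mg/kg s.c. Clonic convulsions were watched for 20 min. The number of animals protected per group served as the percentage response for calculating ED50.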

Experiment [3] has as its system Mus musculus. Kind of experiment: Skeletal muscle relaxant activity in Swiss albino mouse assessed as number of falls form rotarod at 5 mg/kg, ip after 30 mins by rotarod method relative to Diazepam. To be noted: route intraperitoneal. The arrangement: scale not given: the % may be the effect or the level left. The method in brief:
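Mice 25–40 g, six per group, were dosed at 5 mg/kg in 1% CMC, with each group serving as its own control. Falls per min on the Rotarod were recorded before dosing and 30 min after. % relaxation = (mean increase in falls − mean control)/mean control ×100. Mean ± SEM, n=6.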
In general terms: Falling from the rotarod earlier than controls is read as motor impairment.

Experiment [4] deals with Mus musculus. Kind of experiment: Anticonvulsant activity in Swiss albino mouse assessed as protection against PTZ-induced clonic convulsions at 9 mg/kg, ip administered after 30 mins PTZ challenge measured for 20 mins. To be noted: route intraperitoneal. Put shortly:
as §1

In experiment [5] the test system is Mus musculus. Kind of experiment: Antidepressant activity in Swiss albino mouse at 5 mg/kg, ip after 30 mins by photoactometer method. Conditions: route intraperitoneal. The method in brief:
(§2)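 Swiss albino mice of either sex, 25–40 g, six per group, acclimatised 10 min. Baseline photoactometer counts were taken over 10 min. Dosing was 5 mg/kg i.p. in 1% CMC, with each group serving as its own control. At 20 and 50 min animals entered the chamber, rested 10 min, then counts were taken for 10 min. % depression = (control − decrease in count)/control ×100. Mean ± SEM, n=6.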

The test system of experiment [6] is Mus musculus. Kind of experiment: Anticonvulsant activity in Swiss albino mouse assessed as protection against PTZ-induced clonic convulsions at 8 mg/kg, ip administered after 30 mins PTZ challenge measured for 20 mins. Conditions: route intraperitoneal. The method in brief:
as §1

The test system of experiment [7] is Mus musculus. The experiment can be described thus: Antidepressant activity in Swiss albino mouse at 5 mg/kg, ip after 60 mins by photoactometer method. To be noted: route intraperitoneal. The method in brief: as §2
Experiment [8] has as its system Mus musculus. The experiment can be described thus: Anticonvulsant activity in Swiss albino mouse assessed as protection against PTZ-induced clonic convulsions at 7 mg/kg, ip administered after 30 mins PTZ challenge measured for 20 mins. To be noted: route intraperitoneal. Put shortly: as §1
The test system of experiment [9] is Mus musculus. Kind of experiment: Anticonvulsant activity in Swiss albino mouse assessed as protection against PTZ-induced clonic convulsions at 5 mg/kg, ip administered after 30 mins PTZ challenge measured for 20 mins. To be noted: route intraperitoneal. The method in brief:
as §1

Experiment [10] deals with Mus musculus. Kind of experiment: Anticonvulsant activity in Swiss albino mouse assessed as protection against PTZ-induced clonic convulsions at 6 mg/kg, ip administered after 30 mins PTZ challenge measured for 20 mins. To be noted: route intraperitoneal. The method in brief: as §1
Experiment [11] deals with Mus musculus. The experiment can be described thus: Anticonvulsant activity in Swiss albino mouse assessed as protection against PTZ-induced clonic convulsions at 4 mg/kg, ip administered after 30 mins PTZ challenge measured for 20 mins. Conditions: route intraperitoneal. The method in brief: as §1
The test system of experiment [12] is Mus musculus. The experiment can be described thus: Anticonvulsant activity in Swiss albino mouse assessed as protection against PTZ-induced clonic convulsions at 11 mg/kg, ip administered after 30 mins PTZ challenge measured for 20 mins. To be noted: route intraperitoneal. Put shortly: as §1

For the compound `CCc1nnc2n(-c3ccc(Cl)cc3)c(=O)c3c4c(sc3n12)CCCC4`, the Activity is 100% in the experiment with Mus musculus [1]; 105.49% in the experiment on Mus musculus [3]; 66.66% with Mus musculus [4]; 71.42% in the experiment with Mus musculus [5]; 33.33% in the experiment with Mus musculus [6]; 83.92% in the experiment on Mus musculus [7]. In the experiment with Mus musculus [2], the ED50 (usually the midpoint of the dose-response relation) turned out to be 8.5 mg/kg.

For the compound `O=c1c2c3c(sc2n2c(S)nnc2n1-c1ccc(Cl)cc1)CCCC3`, the Activity in the experiment with Mus musculus [8] is 100%; in the experiment with Mus musculus [3], 109.62%; in the experiment with Mus musculus [9], 33.33%; in the experiment on Mus musculus [5], 81.71%; in the experiment with Mus musculus [10] it was 66.66%; in the experiment with Mus musculus [7], 90%. Further, in the experiment with Mus musculus [2], the ED50 was determined as 5.5 mg/kg.

As for `Nc1nnc2n(-c3ccc(Cl)cc3)c(=O)c3c4c(sc3n12)CCCC4`, the Activity in the experiment with Mus musculus [8] came out at 66.66%; in the experiment on Mus musculus [3] it was 107.52%; in the experiment with Mus musculus [5] it was 82.24%; in the experiment on Mus musculus [6] it was 100%; in the experiment with Mus musculus [10] it was 16.66%; in the experiment on Mus musculus [7], 88.78%. Further, the ED50 in the experiment on Mus musculus [2] was 6.73 mg/kg.

`CCCc1nnc2n(-c3ccc(Cl)cc3)c(=O)c3c4c(sc3n12)CCCC4`: in the experiment with Mus musculus [2], the ED50 is 4.4 mg/kg. In addition, the Activity with Mus musculus [3] is 116.62%; in the experiment on Mus musculus [9], 83.33%; in the experiment on Mus musculus [11], 16.66%; in the experiment on Mus musculus [5], 78.78%; in the experiment on Mus musculus [10], 100%; with Mus musculus [7], 90.4%.

Consider `Cc1nnc2n(-c3ccc(Cl)cc3)c(=O)c3c4c(sc3n12)CCCC4`, for which the Activity in the experiment on Mus musculus [1] was 83.33%; in the experiment on Mus musculus [3], 102.75%; in the experiment on Mus musculus [4], 33.33%; in the experiment on Mus musculus [5], 75.51%; with Mus musculus [12], 100%; with Mus musculus [7], 82.65%. In the experiment on Mus musculus [2], the ED50 worked out at 9.33 mg/kg.

Turning to `CN1C(=O)CN=C(c2ccccc2)c2cc(Cl)ccc21` [DIAZEPAM], in the experiment on Mus musculus [2], the ED50 came out at 1.18 mg/kg. Further, the Activity with Mus musculus [5] came to 85.43%; in the experiment with Mus musculus [7] it was 89.32%.

Values taken from ChEMBL document CHEMBL1155267, “Synthesis of novel bioactive derivatives of 3-(4-chlorophenyl)-2-hydrazino-5,6,7,8-tetrahydrobenzo(b)thieno[2,3-d]pyrimidine-4(3H)-ones” (2009).
